Reference: ChEMBL document CHEMBL4346690, “Structure-activity relationship studies of (E)-3,4-dihydroxystyryl alkyl sulfones as novel neuroprotective agents based on improved antioxidant, anti-inflammatory activities and BBB permeability” (Eur J Med Chem, 2019)
Calls of active or inactive are those of the source. The rule behind the calls is not given here.

Key:
[1] = Antioxidant activity assessed as DPPH radical scavenging activity after 1 hr by […]; type: functional
Outline: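 DPPH (0.2 mM) in ethanol mixed with sample, kept 1 h at room temperature, absorbance read at 517 nm. Scavenging % = [1−(Ac−Ab)/A0]×100, where Ab is the sample in ethanol without DPPH and A0 is the ethanol+DPPH control. EC50 reported; vitamin C used as reference antioxidant; mean ± SD, n = 3.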

[2] = Anti-neuroinflammatory activity in […] BV2 cells assessed as reduction in LPS-induced NO production preincubated for 3 hrs followed by LPS stimulation for 24 hrs by Griess assay; type: functional, cell-based; settings: BV-2
Outline: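 BV2 microglia seeded 3 × 10^5 cells mL−1 for 1 day; compounds in medium added for 3 h, then LPS (final 100 ng mL−1) for a further 24 h. Supernatant mixed with Griess reagent, absorbance at 540 nm. Inhibition % from NO release of LPS-only, unstimulated and compound+LPS wells; IC50 reported; mean ± SD, n = 3.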

[3] = Cytotoxicity against rat PC12 cells assessed as cell viability at 100 uM after 24 hrs by MTT assay; type: cell-based, PC-12; settings: read-out: Activity
Outline: (§1)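 Cells kept in high-glucose DMEM with 10% FBS and 1% PS at 37 °C, 5% CO2. Plated 1 day, then compounds for 24 h; viability by MTT at 100 µM as ODtreated/ODcontrol × 100%, untreated = 100%. Mean ± SD, n = 3.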

PC-12 [4] = experiment: Neuroprotection activity in rat PC12 cells assessed as reduction in 6-OHDA-induced cell damages at 10 uM preincubated for 3 hrs followed by H2O2 addition and measured after 24 hrs by MTT assay relative to control; type: functional, cell-based; settings: in the assay text read “6-OHDA addition” for “H2O2 addition”
Outline: (§2)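 PC12 cells plated at 2 × 10^5 cells mL−1 for 1 day, pretreated 3 h with compounds at 2.5, 5 or 10 µM, then 6-OHDA (final 250 µM) added for 24 h. Viability by MTT, absorbance 570 nm; untreated cells = 100%; mean ± SD, n = 3.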

[5] = Cytotoxicity against […] BV2 cells assessed as cell viability at 100 uM after 24 hrs by MTT assay; type: cell-based; settings: read-out: Activity; outline: as §1
PC-12 [6] = experiment: Neuroprotection activity in rat PC12 cells assessed as reduction in H2O2-induced cell death preincubated for 3 hrs followed by H2O2 addition and measured after 3 hrs by MTS assay; type: functional, cell-based
Outline: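 PC12 cells plated at 2 × 10^5 cells mL−1 for 1 day, pretreated 3 h with compounds, then H2O2 (final 400 µM) for 3 h. Viability by MTS at 490 nm relative to untreated cells (100%); single-concentration tests at 2.5, 5, 10 µM and IC50 values; mean ± SD, n = 3.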

[7] = Cytotoxicity against […] BV2 cells assessed as cell viability at 0.625 to 40 uM after 24 hrs by MTS assay; type: cell-based; settings: read-out: Activity
Outline: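 Viability of BV2 cells read by MTS under the NO-assay conditions: 3 h compound (0.625–40 µM) pretreatment followed by LPS 100 ng mL−1 for 24 h.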

PC-12 [8] = experiment: Neuroprotection activity in rat PC12 cells assessed as reduction in 6-OHDA-induced cell damages at 2.5 uM preincubated for 3 hrs followed by H2O2 addition and measured after 24 hrs by MTT assay relative to control; type: functional, cell-based; settings: in the assay text read “6-OHDA addition” for “H2O2 addition”; outline: as §2
PC-12 [9] = experiment: Neuroprotection against H2O2-induced cell death in rat PC12 cells assessed as increase in cell viability at 5 uM preincubated for 3 hrs followed by H2O2 addition and measured after 3 hrs by MTS assay relative to CAPE; type: functional
Outline: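 PC12 cells plated at 2 × 10^5 cells/mL for 1 day, pretreated with compound (2.5, 5, 10 µM) for 3 h, then H2O2 added (final 400 µM) for 3 h. Viability read by MTS at 490 nm, untreated cells = 100%. Mean ± SD, n = 3.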

| SMILES | EC50 [1] | IC50 [2] | viability at 24 h, 100 µM [3] | Activity (PC-12 [4]) | viability at 24 h, 100 µM [5] | IC50 (PC-12 [6]) | viability at 24 h, up to 40 µM [7] | Activity (PC-12 [8]) | Activity (PC-12 [9]) |
| --- | --- | --- | --- | --- | --- | --- | --- | --- | --- |
| O=S(=O)(/C=C/c1ccc(O)c(O)c1)CC1CCCO1 (centres undefined) | 10.5 µM | 54.6 µM | 98% | inactive | 93.9% | 27100 nM | > 90% | – | – |
| O=S(=O)(/C=C/c1ccc(O)c(O)c1)CCC1CCCC1 | 6.8 µM | 2.5 µM | 77.7% | Active | 76.6% | 1960 nM | > 90% | Active | – |
| O=S(=O)(/C=C/c1ccc(O)c(O)c1)CCCCCCCCCCCO | 22.6 µM | 13.3 µM | 100% | Active | 50.4% | 24100 nM | > 90% | Active | – |
| O=S(=O)(/C=C/c1ccc(O)c(O)c1)CCCC1CCCCC1 | 7.9 µM | 9.2 µM | 91.3% | Active | 77.7% | 1000 nM | > 90% | Active | 30% |
| CCCCCCCCCCCS(=O)(=O)/C=C/c1ccc(O)c(O)c1 | 11.4 µM | 6.9 µM | 52.1% | Active | 23.2% | 2340 nM | > 90% | Active | – |
| CCCCCCCCCCCCS(=O)(=O)/C=C/c1ccc(O)c(O)c1 | 8.5 µM | 6.6 µM | 28.2% | Active | 25.2% | 2270 nM | > 90% | Active | – |
| CCCCCS(=O)(=O)/C=C/c1ccc(O)c(O)c1 | 8.1 µM | 3.3 µM | 57.4% | Active | 70.1% | 1830 nM | > 90% | Active | 30% |
| O=C(/C=C/c1ccc(O)c(O)c1)OCCc1ccccc1 [CAFFEIC ACID PHENETHYL ESTER] | 14.6 µM | 6 µM | 85.1% | Active | 69.3% | 2000 nM | > 90% | – | – |
| CCCCCCCS(=O)(=O)/C=C/c1ccc(O)c(O)c1 | 7.1 µM | 8.5 µM | 85.7% | Active | 52.5% | 1330 nM | > 90% | Active | – |
| O=S(=O)(/C=C/c1ccc(O)c(O)c1)CC1CCCCC1 | 7.5 µM | 6.7 µM | 87% | Active | 74.7% | 1850 nM | > 90% | Active | 30% |
| O=S(=O)(/C=C/c1ccc(O)c(O)c1)CC1CCC1 | 8.8 µM | 20.8 µM | 80.2% | Active | 83.8% | 4810 nM | > 90% | – | – |
| CCCCCCCCCS(=O)(=O)/C=C/c1ccc(O)c(O)c1 | 7.7 µM | 7.4 µM | 70.6% | Active | 66.6% | 1930 nM | > 90% | Active | – |
| C=CCCCCCS(=O)(=O)/C=C/c1ccc(O)c(O)c1 | 7.1 µM | 11.2 µM | 67.5% | Active | 58.9% | 1620 nM | > 90% | Active | 30% |
| O=S(=O)(/C=C/c1ccc(O)c(O)c1)CC1CCCCO1 (centres undefined) | 10.8 µM | 6.9 µM | 88.3% | Active | 78.8% | 3340 nM | > 90% | – | – |
| O=S(=O)(/C=C/c1ccc(O)c(O)c1)CCCCCCCO | 5.9 µM | 14.3 µM | 91.8% | Active | 72% | 9910 nM | > 90% | Active | – |
| C=CCCCCCCCS(=O)(=O)/C=C/c1ccc(O)c(O)c1 | 6.9 µM | 8.3 µM | 74.7% | Active | 71.9% | 1900 nM | > 90% | Active | 30% |
| CCCCCCCCCCS(=O)(=O)/C=C/c1ccc(O)c(O)c1 | 6.8 µM | 7.3 µM | 59.7% | Active | 34.1% | 2210 nM | > 90% | Active | – |
| CCCCCCCCS(=O)(=O)/C=C/c1ccc(O)c(O)c1 | 6.4 µM | 7.6 µM | 73.6% | Active | 63.6% | 1450 nM | > 90% | Active | – |
| O=S(=O)(/C=C/c1ccc(O)c(O)c1)CC1CC1 | 10.5 µM | 33.5 µM | 92.9% | inactive | 87.8% | 6610 nM | > 90% | – | – |
| O=S(=O)(/C=C/c1ccc(O)c(O)c1)CC1CCCN1 (centres undefined) | 13.8 µM | 103 µM | 55.9% | – | 76.4% | – | > 90% | – | – |
| CCCCCCS(=O)(=O)/C=C/c1ccc(O)c(O)c1 | 7.3 µM | 3.8 µM | 63.7% | Active | 56.2% | 1300 nM | > 90% | Active | 30% |
| O=S(=O)(/C=C/c1ccc(O)c(O)c1)CCC1CCCCC1 | 9.8 µM | 11.3 µM | 94.9% | Active | 62.6% | 2000 nM | > 90% | Active | – |
| CC(C)(C)OC(=O)N1CCCC1CS(=O)(=O)/C=C/c1ccc(O)c(O)c1 (centres undefined) | 7.1 µM | 7 µM | 52.5% | inactive | 68.7% | 7200 nM | > 90% | – | – |
| O=S(=O)(/C=C/c1ccc(O)c(O)c1)CCCCCCCCCO | 7.5 µM | 11 µM | 95.2% | Active | 54.4% | 7910 nM | > 90% | Active | – |
| O=S(=O)(/C=C/c1ccc(O)c(O)c1)CC1CCCC1 | 9.4 µM | 15.8 µM | 85.4% | Active | 72.7% | 2190 nM | > 90% | Active | – |
| C=CCCCCCCS(=O)(=O)/C=C/c1ccc(O)c(O)c1 | 6.4 µM | 8.7 µM | 66.9% | Active | 73.4% | 1350 nM | > 90% | Active | 30% |
| O=S(=O)(/C=C/c1ccc(O)c(O)c1)CCCCCCCCO | 6.7 µM | 12.2 µM | 87.3% | Active | 49.5% | 7910 nM | > 90% | Active | – |
